Measurements published in ChEMBL document CHEMBL1140911, “Semisynthesis, biological activity, and molecular modeling studies of C-ring-modified camptothecins” (J Med Chem, 2009).
Counter-ions that a name gives are not always drawn. Activity calls are given as the source filed them. The rule behind the calls is not given here.

Tests used:
NCI-H460 = test: Antiproliferative activity against human NCI-H460 cells after short term exposure for 1 hr measured after 72 hrs in drug-free medium; assay type: functional, cell-based
In short: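 NCI-H460 human NSCLC cells grown in RPMI 1640 with 10% FCS. IC50 is the concentration giving 50% decrease in cell growth relative to untreated control.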

[1] = molecular target: T1, DNA topoisomerase 1 (Homo sapiens) (UniProt P11387); test: Induction of human recombinant topoisomerase 1-mediated SV40 DNA cleavage at 1 to 50 uM after 30 mins by PAGE
T1 sequence (whole entry): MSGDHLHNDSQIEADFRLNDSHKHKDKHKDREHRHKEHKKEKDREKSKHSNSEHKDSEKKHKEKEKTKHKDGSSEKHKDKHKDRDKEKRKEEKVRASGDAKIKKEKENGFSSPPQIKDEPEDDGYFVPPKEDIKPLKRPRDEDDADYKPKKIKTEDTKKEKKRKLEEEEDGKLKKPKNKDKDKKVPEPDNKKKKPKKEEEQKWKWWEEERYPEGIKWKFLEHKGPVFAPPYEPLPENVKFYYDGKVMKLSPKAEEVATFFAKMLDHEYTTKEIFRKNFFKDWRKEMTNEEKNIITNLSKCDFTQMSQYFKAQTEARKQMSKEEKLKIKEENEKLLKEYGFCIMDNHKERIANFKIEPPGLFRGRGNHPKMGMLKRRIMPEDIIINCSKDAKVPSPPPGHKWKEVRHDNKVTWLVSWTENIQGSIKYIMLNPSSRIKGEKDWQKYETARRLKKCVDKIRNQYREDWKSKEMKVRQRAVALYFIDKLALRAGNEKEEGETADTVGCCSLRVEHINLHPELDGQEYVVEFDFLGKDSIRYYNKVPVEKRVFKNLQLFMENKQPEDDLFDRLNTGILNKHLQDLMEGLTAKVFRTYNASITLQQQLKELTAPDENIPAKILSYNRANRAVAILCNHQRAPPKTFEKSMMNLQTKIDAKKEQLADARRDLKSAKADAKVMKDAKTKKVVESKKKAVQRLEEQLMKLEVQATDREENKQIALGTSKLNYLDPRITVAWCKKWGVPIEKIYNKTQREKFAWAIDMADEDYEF
In short: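 Substrate was a gel-purified 751-bp BamHI-EcoRI SV40 DNA fragment, uniquely 3′-end labeled (20 000 cpm/sample). It was reacted with full-length human recombinant topo I and drug at 1, 10 and 50 µM in 10 mM Tris-HCl pH 7.6, 150 mM KCl, 5 mM MgCl2, 15 µg/mL BSA, 0.1 mM DTT, 30 min at 37 °C. Stopped with 0.5% SDS/0.3 mg/mL proteinase K, 45 min, 42 °C. Run on denaturing 8% polyacrylamide gel and quantified by phosphorimaging. Band intensity was compared with SN38 reference.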

Row | Structure (SMILES) | IC50 (NCI-H460) [µM] | Activity [1]
1 | CC[C@@]1(O)C(=O)OCC2=C1C=C1c3nc4ccccc4cc3C3NN=C2N13 (mixture of isomers) | 46.8 | Active
2 | CCc1c2c(nc3ccc(O)cc13)-c1cc3c(c(=O)n1C2)COC(=O)[C@]3(O)CC [7-ETHYL-10-HYDROXYCAMPTOTHECIN] | 0.13 | Active
3 | CC[C@@]1(O)C(=O)OCc2c1cc1n(c2=O)[C@H](F)c2cc3ccccc3nc2-1 | 56 | Active
4 | CC[C@@]1(O)C(=O)OCc2c1cc1n(c2=O)Cc2cc3c(CN(C)C)c(O)ccc3nc2-1 [TOPOTECAN HYDROCHLORIDE] | 0.61 | –
5 | CC[C@@]1(O)C(=O)OCc2c1cc1n(c2=O)C(N)c2cc3ccccc3nc2-1 (stereo not given in full) | 30 | Active
6 | CC[C@@]1(O)C(=O)OCc2c1cc1n(c2=O)[C@@H](F)c2cc3ccccc3nc2-1 | 56 | Active
7 | CC[C@@]1(O)C(=O)OCc2c1cc1n(c2=O)[C@H](N=[N+]=[N-])c2cc3ccccc3nc2-1 | 6.7 | Active
8 | CC[C@@]1(O)C(=O)OCc2c1cc1n(c2=O)[C@@H](N(NC(=O)OCc2ccccc2)C(=O)OCc2ccccc2)c2cc3ccccc3nc2-1 | 85 | –
9 | CC[C@@]1(O)C(=O)OCc2c1cc1n(c2=O)C(C)c2cc3ccccc3nc2-1 (mixture of isomers) | 5.9 | Active
10 | CC[C@@]1(O)C(=O)OCc2c1cc1n(c2=O)C(N=[N+]=[N-])(N=[N+]=[N-])c2cc3ccccc3nc2-1 (stereo not given in full) | 9.3 | –
11 | CC[C@@]1(O)C(=O)OCc2c1cc1n(c2=O)[C@@H](N=[N+]=[N-])c2cc3ccccc3nc2-1 | 11.5 | –
12 | CC[C@@]1(O)C(=O)OCc2c1cc1n(c2=O)[C@@H](N(NC(=O)OC(C)(C)C)C(=O)OC(C)(C)C)c2cc3ccccc3nc2-1 | > 173 | –
13 | CC[C@@]1(O)C(=O)OCc2c1cc1n(c2=O)[C@H](N(NC(=O)OCc2ccccc2)C(=O)OCc2ccccc2)c2cc3ccccc3nc2-1 | 60 | –
14 | CC[C@@]1(O)C(=O)OCc2c1cc1n(c2=O)[C@H](N(NC(=O)OC(C)(C)C)C(=O)OC(C)(C)C)c2cc3ccccc3nc2-1 | 77 | Active
15 | CC[C@@]1(O)C(=O)OCc2c1cc1n(c2=O)C(CCCO)c2cc3ccccc3nc2-1 (mixture of isomers) | 16 | –
16 | CC[C@@]1(O)C(=O)OCc2c1cc1c3nc4ccccc4cc3c3nnc2n13 | 10.6 | Active
